Assay results published in ChEMBL document CHEMBL1134955, “Identification and structure-activity studies of novel ultrashort-acting benzodiazepine receptor agonists” (Bioorg Med Chem Lett, 2002).

Columns and labels:
[1] = target: GABA-A receptor; anion channel; experiment: Binding affinity to rat benzodiazepine receptor; assay type: protein-complex assay
In short: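 Rat BZD receptor membranes incubated with 2 nM [3H]-flunitrazepam and test ligand for 90 min at 4 °C in 50 mM Tris–HCl pH 7.4 with 150 mM NaCl. Twelve-point curves made by 3-fold serial dilution from DMSO stocks, final DMSO ≤0.4%. Nonspecific binding taken with 2'-chlorodiazepam. Filtration through GF/B, ice-cold Tris washes, scintillation counting. Triplicates, at least three runs; Ki reported in nM.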

[2] = Ratio between Ki (acid) / Ki (ester) was determined
In short: (§1)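 Ki of the acid divided by Ki of the matching ester. Both Ki values come from [3H]-flunitrazepam displacement at rat BZD receptor membranes (2 nM radioligand, 90 min, 4 °C, Tris–HCl pH 7.4 with NaCl), with triplicate 12-point curves.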

Rattus norvegicus [3] = experiment: Loss of righting reflex recovery time (initial) in rat was determined when treated with a dose of 30 mg/Kg; assay type: functional, organism-based
In short: (§2)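 Rats given an iv bolus in 50% PEG/25% EtOH/25% saline. Scored for time to LRR onset, initial recovery (rights itself three consecutive times) and total recovery (walks without ataxia and pulls up three times when hung from a horizontal wire), in min.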

Rattus norvegicus [4] = experiment: Loss of righting reflex recovery time (total) in rat was determined when treated with a dose of 30 mg/Kg; assay type: functional, organism-based; in short: as §2
[5] = target: GABA-A receptor; anion channel (Rattus norvegicus) (UniProt O09028+P15431+P18506+P18508+P19969+P20236+P23574+P23576+P28471+P28473+P30191+P62813+P63079+P63138+Q91ZM7+Q9ES14); experiment: Ratio between Ki value (acid) / Ki value (ester) was determined; assay type: protein-complex assay; in short: as §1

Row | SMILES | Ki [1] | Ratio [2] | Recovery time (Rattus norvegicus [3]) | Recovery time (Rattus norvegicus [4]) | Ratio [5]
1 | COC(=O)C[C@@H]1N=C(c2ccccc2F)c2cc(Cl)ccc2NC1=O | 81 nM | 165 |  |  | 
2 | Cc1ncc2n1-c1ccc(Cl)cc1C(c1ccccc1F)=NC2 [MIDAZOLAM] | 2 nM |  | 23 min | 121 min | 
3 | COC(=O)CCC[C@@H]1N=C(c2ccccc2F)c2cc(Cl)ccc2NC1=O | 3 nM |  |  |  | 186
4 | COC(=O)CN[C@@H]1N=C(c2ccccc2Cl)c2cc(Cl)ccc2NC1=O | 480 nM |  |  |  | 9
5 | CC(C)OC(=O)CC[C@@H]1N=C(c2ccccc2F)c2cc(Cl)ccc2NC1=O | 39 nM |  |  |  | 108
6 | O=C(CC[C@@H]1N=C(c2ccccc2F)c2cc(Cl)ccc2NC1=O)OCc1ccccc1 | 29 nM |  | 8 min | 19 min | 143
7 | O=C(C[C@H]1N=C(c2ccccc2)c2cc(Cl)ccc2NC1=O)OCc1ccccc1 | 100000 nM |  |  |  | 
8 | O=C(C[C@@H]1N=C(c2ccccc2F)c2cc(Cl)ccc2NC1=O)OCc1ccncc1 | 289 nM |  |  |  | 
9 | COC(=O)CC[C@@H]1N=C(c2ccccc2F)c2cc(Cl)ccc2NC1=O | 7 nM |  | 9 min | 24 min | 984
10 | COC(=O)CC[C@H]1N=C(c2ccccc2F)c2cc(Cl)ccc2NC1=O | 741 nM |  | 2 min | 4 min | 
11 | COC(=O)CCNC1N=C(c2ccccc2Cl)c2cc(Cl)ccc2NC1=O (centres undefined) | 17 nM |  |  |  | 17
12 | COC(=O)CC[C@@H]1N=C(c2ccccc2F)c2cc(Br)ccc2NC1=O | 3 nM |  | 22 min | 30 min | 431
13 | COC(=O)CC[C@@H]1N=C(c2ccccc2)c2cc([N+](=O)[O-])ccc2NC1=O | 118 nM |  | 2 min | 14 min | 95
14 | COC(=O)CN[C@H]1N=C(c2ccccc2Cl)c2cc(Cl)ccc2NC1=O | 23 nM |  |  |  | 172
15 | O=C(CC[C@@H]1N=C(c2ccccc2F)c2cc(Cl)ccc2NC1=O)OCc1ccncc1 | 34 nM |  |  |  | 124
16 | O=C(C[C@@H]1N=C(c2ccccc2)c2cc(Cl)ccc2NC1=O)OCc1ccccc1 | 1450 nM |  | 4 min | 14 min | 
17 | COC(=O)CC[C@@H]1N=C(c2ccccc2F)c2cc([N+](=O)[O-])ccc2NC1=O | 7 nM |  |  |  | 
18 | COC(=O)CNC1N=C(c2ccccc2Cl)c2cc(Cl)ccc2NC1=O (centres undefined) | 53 nM |  |  |  | 35
19 | O=C(CC[C@@H]1N=C(c2ccccc2)c2cc(Cl)ccc2NC1=O)OCc1ccccc1 | 200 nM |  | 15 min | 22 min | 
20 | O=C(CC[C@@H]1N=C(c2ccccc2F)c2ccccc2NC1=O)OCc1ccccc1 | 163 nM |  |  |  | 
21 | COC(=O)CC[C@@H]1N=C(c2ccccc2F)c2ccccc2NC1=O | 92 nM |  |  |  | 
22 | CN1C(=O)CN=C(c2ccccc2)c2cc(Cl)ccc21 |  |  | 5 min | 82 min | 
23 | O=C(C[C@@H]1N=C(c2ccccc2F)c2cc(Cl)ccc2NC1=O)OCc1ccccc1 | 176 nM |  | 13 min | 17 min | 76
24 | COC(=O)CCN[C@H]1N=C(c2ccccc2Cl)c2cc(Cl)ccc2NC1=O | 3 nM |  |  |  | 130
25 | O=C(CC[C@@H]1N=C(c2ccccc2)c2cc([N+](=O)[O-])ccc2NC1=O)OCc1ccccc1 | 124 nM |  | 2 min | 3 min | 91
26 | CCOC(=O)C[C@@H]1N=C(c2ccccc2F)c2cc(Cl)ccc2NC1=O | 45 nM |  |  |  | 297
27 | COC(=O)CCN[C@@H]1N=C(c2ccccc2Cl)c2cc(Cl)ccc2NC1=O | 189 nM |  |  |  | 1
28 | CCCCOC(=O)CC[C@@H]1N=C(c2ccccc2F)c2cc(Cl)ccc2NC1=O | 242 nM |  | 15 min | 25 min | 17
